Assay results published in ChEMBL document CHEMBL4184325, “Discovery of 4,7-Diamino-5-(4-phenoxyphenyl)-6-methylene-pyrimido[5,4- b]pyrrolizines as Novel Bruton's Tyrosine Kinase Inhibitors” (J Med Chem, 2018).
The source made the active and inactive calls. The calls are words filed in the database; no cut-off is given here.

How the values were obtained:
[1] = Drug metabolism in mouse liver microsomes assessed as (S)-N-(4-amino-5-(4-(4-hydroxyphenoxy)phenyl)-6-methylene-7,8-dihydro-6H-pyrimido[5,4-b]pyrrolizin-7-yl)acrylamide formation after 3 hrs; format: ADME, microsome
[2] = molecular target: Proto-oncogene tyrosine-protein kinase receptor Ret (Homo sapiens, UniProt P07949); test: Inhibition of recombinant human RET using Poly(Glu, Tyr) 4:1 as substrate after 1 hr by ELISA
Chain of Proto-oncogene tyrosine-protein kinase receptor Ret (P07949 whole entry): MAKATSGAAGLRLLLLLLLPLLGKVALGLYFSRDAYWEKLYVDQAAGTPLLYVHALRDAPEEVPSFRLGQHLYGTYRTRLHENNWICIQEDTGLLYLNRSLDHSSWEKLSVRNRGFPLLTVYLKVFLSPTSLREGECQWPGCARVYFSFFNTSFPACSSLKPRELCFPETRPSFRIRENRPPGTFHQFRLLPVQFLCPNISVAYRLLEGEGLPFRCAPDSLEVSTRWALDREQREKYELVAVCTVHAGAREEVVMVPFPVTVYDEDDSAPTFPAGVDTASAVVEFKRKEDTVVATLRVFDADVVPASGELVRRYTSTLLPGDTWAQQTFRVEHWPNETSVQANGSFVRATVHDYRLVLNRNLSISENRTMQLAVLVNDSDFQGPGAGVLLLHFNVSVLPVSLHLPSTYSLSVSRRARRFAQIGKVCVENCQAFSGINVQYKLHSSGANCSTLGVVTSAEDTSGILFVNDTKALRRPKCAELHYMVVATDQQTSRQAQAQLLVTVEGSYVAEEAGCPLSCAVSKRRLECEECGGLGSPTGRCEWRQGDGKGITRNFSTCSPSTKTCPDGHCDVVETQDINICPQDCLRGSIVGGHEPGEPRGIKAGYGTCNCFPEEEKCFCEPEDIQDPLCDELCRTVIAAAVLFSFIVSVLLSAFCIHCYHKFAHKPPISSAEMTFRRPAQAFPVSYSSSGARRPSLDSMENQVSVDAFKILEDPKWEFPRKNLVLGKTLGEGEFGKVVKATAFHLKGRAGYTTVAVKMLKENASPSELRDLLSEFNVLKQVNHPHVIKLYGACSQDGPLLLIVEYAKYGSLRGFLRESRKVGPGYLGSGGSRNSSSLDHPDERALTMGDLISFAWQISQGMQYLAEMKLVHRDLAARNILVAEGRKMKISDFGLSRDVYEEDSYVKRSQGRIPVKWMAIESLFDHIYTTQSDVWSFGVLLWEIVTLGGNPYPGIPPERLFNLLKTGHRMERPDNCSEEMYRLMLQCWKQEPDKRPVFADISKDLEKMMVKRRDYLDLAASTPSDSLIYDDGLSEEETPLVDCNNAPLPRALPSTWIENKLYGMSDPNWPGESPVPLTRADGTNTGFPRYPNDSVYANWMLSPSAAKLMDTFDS

TMD8 [3] = test: Induction of apoptosis in human TMD8 cells assessed as early apoptotic cells at 10 nM after 72 hrs by Annexin-FITC/propidium iodide staining-based flow cytometric method (reference value: 7.98%); format: functional
[4] = molecular target: T1, Tyrosine-protein kinase Tec (Homo sapiens, UniProt P42680); test: Inhibition of recombinant human TEC using Poly(Glu, Tyr) 4:1 as substrate after 1 hr by ELISA
T1 sequence (P42680 whole entry): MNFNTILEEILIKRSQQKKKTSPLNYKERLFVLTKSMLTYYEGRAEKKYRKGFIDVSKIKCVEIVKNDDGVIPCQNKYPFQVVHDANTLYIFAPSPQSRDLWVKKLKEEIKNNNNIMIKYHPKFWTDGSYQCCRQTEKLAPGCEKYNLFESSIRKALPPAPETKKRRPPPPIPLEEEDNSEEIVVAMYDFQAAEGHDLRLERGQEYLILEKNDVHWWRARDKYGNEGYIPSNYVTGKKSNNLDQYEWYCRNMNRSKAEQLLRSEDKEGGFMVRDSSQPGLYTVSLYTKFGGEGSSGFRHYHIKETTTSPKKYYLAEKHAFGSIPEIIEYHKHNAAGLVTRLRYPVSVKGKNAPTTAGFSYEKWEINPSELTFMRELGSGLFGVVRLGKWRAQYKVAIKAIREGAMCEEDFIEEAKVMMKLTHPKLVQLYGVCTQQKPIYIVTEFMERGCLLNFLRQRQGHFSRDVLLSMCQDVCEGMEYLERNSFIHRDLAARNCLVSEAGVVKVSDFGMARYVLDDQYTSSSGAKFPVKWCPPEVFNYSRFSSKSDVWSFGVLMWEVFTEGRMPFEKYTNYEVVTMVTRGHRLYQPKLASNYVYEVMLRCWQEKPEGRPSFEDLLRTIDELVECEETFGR
Summary of the method: (§1)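 Kinase activity was measured by ELISA on wells precoated with 20 µg/mL poly(Glu,Tyr) 4:1. Enzyme was incubated with compound in 50 mM HEPES pH 7.4, 20 mM MgCl2, 0.1 mM MnCl2, 0.2 mM Na3VO4, 1 mM DTT with 5 µM ATP at 37 °C for 1 h. Phosphotyrosine was detected with PY99 antibody, HRP secondary and OPD, read at A492. IC50 is the mean of duplicates.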

[5] = molecular target: T2, Tyrosine-protein kinase TXK (Homo sapiens, UniProt P42681); test: Inhibition of recombinant human TXK using Poly(Glu, Tyr) 4:1 as substrate after 1 hr by ELISA; summary of the method: as §1
T2 sequence (P42681 whole entry): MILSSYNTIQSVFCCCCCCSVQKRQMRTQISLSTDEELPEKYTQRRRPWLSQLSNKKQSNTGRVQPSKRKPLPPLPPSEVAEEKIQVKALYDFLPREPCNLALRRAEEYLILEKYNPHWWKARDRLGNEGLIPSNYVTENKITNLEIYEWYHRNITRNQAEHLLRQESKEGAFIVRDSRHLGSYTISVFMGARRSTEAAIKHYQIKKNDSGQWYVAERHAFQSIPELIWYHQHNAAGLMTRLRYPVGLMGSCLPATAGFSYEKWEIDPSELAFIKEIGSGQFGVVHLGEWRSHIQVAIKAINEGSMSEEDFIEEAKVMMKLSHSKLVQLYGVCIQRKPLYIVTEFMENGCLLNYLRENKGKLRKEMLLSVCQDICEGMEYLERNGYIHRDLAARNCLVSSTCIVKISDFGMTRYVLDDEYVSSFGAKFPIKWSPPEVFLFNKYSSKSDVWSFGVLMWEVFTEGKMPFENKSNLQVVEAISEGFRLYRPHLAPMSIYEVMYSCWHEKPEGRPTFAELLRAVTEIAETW

[6] = Drug metabolism in mouse liver microsomes assessed as (S,E)-N-(4-amino-6-methylene-5-(4-phenoxyphenyl)-7,8-dihydro-6H-pyrimido[5,4-b]pyrrolizin-7-yl)-3-hydroxyacrylamide formation after 3 hrs; format: ADME, microsome
TMD8 [7] = test: Induction of apoptosis in human TMD8 cells assessed as early apoptotic cells at 100 nM after 72 hrs by Annexin-FITC/propidium iodide staining-based flow cytometric method (reference value: 7.98%); format: functional
Mus musculus [8] = test: In vivo inhibition of BTK in human TMD8 cells xenografted in CB17 SCID nude mouse assessed as decrease in PLCgamma2 phosphorylation at Y759 at 15 mg/kg, […] by Western blot method; format: functional, organism-based
[9] = molecular target: T3, Tyrosine-protein kinase BTK (Homo sapiens, UniProt Q06187); test: Inhibition of BTK autophosphorylation at Y223 in human TMD8 cells after 4 hrs by Western blot method
T3 sequence (Q06187 whole entry): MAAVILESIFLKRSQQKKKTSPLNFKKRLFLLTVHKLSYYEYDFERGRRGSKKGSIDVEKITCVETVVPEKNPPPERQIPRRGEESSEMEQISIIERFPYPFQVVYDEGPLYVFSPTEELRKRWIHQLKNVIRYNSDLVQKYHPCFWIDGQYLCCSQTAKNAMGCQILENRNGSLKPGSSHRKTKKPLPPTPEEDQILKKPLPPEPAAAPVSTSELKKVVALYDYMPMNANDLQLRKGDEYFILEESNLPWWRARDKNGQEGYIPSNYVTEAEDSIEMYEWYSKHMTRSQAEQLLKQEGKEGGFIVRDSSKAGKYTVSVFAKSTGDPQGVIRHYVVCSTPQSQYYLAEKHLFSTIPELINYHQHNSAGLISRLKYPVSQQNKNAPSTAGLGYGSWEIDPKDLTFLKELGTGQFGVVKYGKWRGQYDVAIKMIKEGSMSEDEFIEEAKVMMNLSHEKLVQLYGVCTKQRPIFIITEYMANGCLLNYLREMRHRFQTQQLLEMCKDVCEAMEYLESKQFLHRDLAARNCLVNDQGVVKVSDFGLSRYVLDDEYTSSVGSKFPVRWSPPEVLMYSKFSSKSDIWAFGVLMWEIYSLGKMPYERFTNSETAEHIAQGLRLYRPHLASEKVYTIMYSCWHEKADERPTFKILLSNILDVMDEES

TMD8 [10] = test: Cell cycle arrest in human TMD8 cells assessed as accumulation at S phase at 100 nM after 48 hrs by propidium iodide staining-based flow cytometric method (reference value: 34.15%); format: functional
TMD8 [11] = test: Induction of apoptosis in human TMD8 cells assessed as early apoptotic cells at 1000 nM after 72 hrs by Annexin-FITC/propidium iodide staining-based flow cytometric method (reference value: 7.98%); format: functional
Rattus norvegicus [12] = test: Oral bioavailability in rat at 3 mg/kg; format: ADME, organism-based; conditions: in vivo
Summary of the method: (§2)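 Rats were given compound at 1 mg/kg iv or 3 mg/kg po. Vehicle was DMSO, Tween 80 and normal saline. Values are the average of three determinations.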

Mus musculus [13] = test: Toxicity in CB17 SCID nude mouse xenografted with human TMD8 cells assessed as change in body weight at 15 mg/kg, po qd administered for 13 consecutive days measured during compound dosing up to day 17 post dose; format: organism-based; conditions: in vivo
Rattus norvegicus [14] = test: Volume of distribution at steady state in rat at 1 mg/kg, iv; format: ADME, organism-based; conditions: in vivo; summary of the method: as §2
TMD8 [15] = test: Antiproliferative activity against human TMD8 cells xenografted in CB17 SCID nude mouse assessed as decrease in Ki-67 expression at 15 mg/kg, […] by […] immunohistochemical analysis; format: functional, organism-based
[16] = Drug metabolism in human liver microsomes assessed as (S)-N-(4-amino-5-(4-hydroxyphenyl)-6-methylene-7,8-dihydro-6H-pyrimido[5,4-b]pyrrolizin-7-yl)acrylamide formation after 3 hrs; format: ADME, microsome
[17] = molecular target: T3, Tyrosine-protein kinase BTK; conditions: TMD8, 1 to 100 nM
TMD8 [18] = test: Cell cycle arrest in human TMD8 cells assessed as accumulation at S phase at 1 nM after 48 hrs by propidium iodide staining-based flow cytometric method (reference value: 34.15%); format: functional
[19] = molecular target: Platelet-derived growth factor receptor beta (Homo sapiens, UniProt P09619); test: Inhibition of recombinant human PDGFR-beta using Poly(Glu, Tyr) 4:1 as substrate after 1 hr by ELISA
Chain of Platelet-derived growth factor receptor beta (P09619 whole entry): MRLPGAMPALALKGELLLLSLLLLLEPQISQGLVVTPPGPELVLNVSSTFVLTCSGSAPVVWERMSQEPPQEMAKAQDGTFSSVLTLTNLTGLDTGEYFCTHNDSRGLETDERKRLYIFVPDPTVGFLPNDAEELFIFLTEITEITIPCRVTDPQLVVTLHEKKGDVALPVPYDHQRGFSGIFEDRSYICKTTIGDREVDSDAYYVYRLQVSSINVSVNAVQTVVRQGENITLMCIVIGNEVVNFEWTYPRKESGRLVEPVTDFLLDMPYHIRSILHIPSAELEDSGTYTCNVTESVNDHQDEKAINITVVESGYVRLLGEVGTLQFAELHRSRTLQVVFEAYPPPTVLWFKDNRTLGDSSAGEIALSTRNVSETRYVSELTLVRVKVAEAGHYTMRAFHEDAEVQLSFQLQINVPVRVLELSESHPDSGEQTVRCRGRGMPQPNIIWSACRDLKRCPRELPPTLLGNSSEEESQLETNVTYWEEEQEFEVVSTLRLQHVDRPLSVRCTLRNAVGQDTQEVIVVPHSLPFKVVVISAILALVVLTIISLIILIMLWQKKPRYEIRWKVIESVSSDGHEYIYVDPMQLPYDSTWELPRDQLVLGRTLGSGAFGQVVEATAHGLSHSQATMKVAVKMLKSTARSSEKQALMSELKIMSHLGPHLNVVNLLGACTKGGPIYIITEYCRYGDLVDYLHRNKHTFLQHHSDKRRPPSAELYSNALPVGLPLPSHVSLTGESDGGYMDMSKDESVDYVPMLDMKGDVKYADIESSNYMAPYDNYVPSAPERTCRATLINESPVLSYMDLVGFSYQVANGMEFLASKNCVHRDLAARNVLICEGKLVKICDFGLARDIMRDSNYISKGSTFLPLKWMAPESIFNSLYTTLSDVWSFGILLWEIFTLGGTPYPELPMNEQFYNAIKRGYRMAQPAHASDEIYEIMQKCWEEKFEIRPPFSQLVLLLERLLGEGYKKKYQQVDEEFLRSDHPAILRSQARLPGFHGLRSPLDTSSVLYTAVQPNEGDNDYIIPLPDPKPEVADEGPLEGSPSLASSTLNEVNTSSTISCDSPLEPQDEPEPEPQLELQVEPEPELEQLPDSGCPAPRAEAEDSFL

Drug metabolism [1]: Metabolite_Detected
IC50 [2]: 20.3 nM
IC50 [4]: 1.4 nM
IC50 [5]: 2.5 nM
Drug metabolism [6]: Metabolite_Detected
IC50 [9]: < 10 nM
F (Rattus norvegicus [12]): 18.3%
Vdss (Rattus norvegicus [14]): 1.3 L/kg
Drug metabolism [16]: Metabolite_Detected
inhibition [17]: Active
IC50 [19]: 215 nM
SMILES: C=CC(=O)N[C@@H]1Cn2c(c(-c3ccc(Oc4ccccc4)cc3)c3c(N)ncnc32)C1=C
Activity (TMD8 [3]): 27.6%
Activity (TMD8 [7]): 34.5%
inhibition (Mus musculus [8]): Active
Activity (TMD8 [10]): 12.79%
Activity (TMD8 [11]): 51.1%
Activity (Mus musculus [13]): Non-Toxic
Activity (TMD8 [15]): Active
Activity (TMD8 [18]): 25.22%
